Measurements as given in ChEMBL document CHEMBL4732225, “Identification of a new class of HBV capsid assembly modulator” (Bioorg Med Chem Lett, 2021).

Legend:
[1] = Metabolic stability in human microsomes assessed as intrinsic clearance; type: ADME, Microsome
[2] = Half life in Sprague-Dawley rat at 5 mg/kg, po or 1.25 mg/kg, iv; type: ADME, organism-based; settings: in vivo
Summary of the method: (§1)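 Sprague-Dawley rats, n = 3. Oral dose 5 mg/kg in 70% PEG400 vehicle; IV dose 1.25 mg/kg in saline vehicle.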

[3] = Tmax in Sprague-Dawley rat at 5 mg/kg, po; type: ADME, organism-based; settings: in vivo; summary of the method: as §1
[4] = Volume of distribution at steady state in Sprague-Dawley rat at 5 mg/kg, po or 1.25 mg/kg, iv; type: ADME, organism-based; settings: in vivo, read-out: Vdss; summary of the method: as §1
[5] = Ratio of drug level in liver to plasma in Sprague-Dawley rat at 5 mg/kg, po or 1.25 mg/kg, iv; type: ADME, organism-based; settings: liver and plasma; summary of the method: as §1
[6] = Oral bioavailability in Sprague-Dawley rat at 5 mg/kg; type: ADME, organism-based; settings: in vivo; summary of the method: as §1
[7] = Oral bioavailability in Beagle dog at […]; type: ADME, organism-based, Canis lupus familiaris; settings: in vivo, dose 2.5 mg/kg
[8] = Half life in Beagle dog at […], po or 1 mg/kg, iv; type: ADME, organism-based, Canis lupus familiaris; settings: in vivo, dose 2.5 mg/kg
[9] = Plasma clearance in Sprague-Dawley rat at 5 mg/kg, po or 1.25 mg/kg, iv; type: ADME, organism-based; summary of the method: as §1
[10] = Cmax in Sprague-Dawley rat at 5 mg/kg, po; type: ADME, organism-based; design: route oral, dose 5 mg/kg; settings: in vivo; summary of the method: as §1
[11] = Tmax in Beagle dog at […], po; type: ADME, organism-based, Canis lupus familiaris; settings: in vivo, dose 2.5 mg/kg
[12] = AUC (0 to infinity) in Sprague-Dawley rat at 5 mg/kg, po; type: ADME, organism-based; design: time infinity, route oral, dose 5 mg/kg; settings: in vivo; summary of the method: as §1
[13] = Volume of distribution at steady state in Beagle dog at […], po or 1 mg/kg, iv; type: ADME, organism-based, Canis lupus familiaris; settings: in vivo, dose 2.5 mg/kg, read-out: Vdss
[14] = AUC (0 to infinity) in Beagle dog at […], po; type: ADME, organism-based, Canis lupus familiaris; design: route oral, time infinity, dose 2.5 mg/kg; settings: in vivo
[15] = Cmax in Beagle dog at […], po; type: ADME, organism-based, Canis lupus familiaris; design: route oral, dose 2.5 mg/kg; settings: in vivo

| CLint scaled [1] | Compound | further results |
| --- | --- | --- |
| 160 mL/min/kg | O=C(Nc1cccc(Cl)c1)N1CCc2[nH]nc(-c3ccsc3)c2C1 |  |
| 33 mL/min/kg | O=C(Nc1cccc(Cl)c1)N1CCc2[nH]nc(-c3cscn3)c2C1 |  |
| 24 mL/min/kg | C[C@H]1Cc2[nH]nc(-c3cscn3)c2CN1C(=O)Nc1ccc(F)c(Br)c1 |  |
| 43 mL/min/kg | C[C@@H]1Cc2[nH]nc(-c3ccccc3)c2CN1C(=O)Nc1cccc(Cl)c1 |  |
| 356 mL/min/kg | O=C(Nc1cccc(Cl)c1)N1CCc2[nH]nc(-c3cccs3)c2C1 |  |
| 12 mL/min/kg | C[C@H]1Cc2[nH]nc(-c3cscn3)c2CN1C(=O)Nc1ccnc(Br)c1F |  |
| 53 mL/min/kg | O=C(Nc1cccc(Cl)c1)N1CCc2[nH]nc(-c3nccs3)c2C1 |  |
| 22 mL/min/kg | CC[C@H]1Cc2[nH]nc(-c3ccccc3)c2CN1C(=O)Nc1cccc(Cl)c1 |  |
| 15 mL/min/kg | C[C@H]1Cc2[nH]nc(-c3ccccc3)c2CN1C(=O)Nc1cccc(Cl)c1 |  |
| 20 mL/min/kg | C[C@H]1Cc2[nH]nc(-c3cscn3)c2CN1C(=O)Nc1cccc(Cl)c1 |  |
| 50 mL/min/kg | O=C(Nc1cccc(Cl)c1)N1CCc2[nH]nc(-c3cocn3)c2C1 |  |
| 13 mL/min/kg | C[C@H]1Cc2[nH]nc(-c3cscn3)c2CN1C(=O)Nc1ccc(F)c(C#N)c1 | half-life [2]: 2.28 h; Tmax [3]: 6 h; Vd [4]: 2.97 L/kg; Kp [5]: 17; bioavailability [6]: 38%; F [7]: 73%; half-life [8]: 2.17 h; clearance [9]: 30.7 mL/min/kg; Cmax [10]: 73 ng/mL; Tmax [11]: 1 h; AUC(0-inf) [12]: 1030 ng·h/mL; Vd [13]: 3 L/kg; AUC [14]: 1620 ng·h/mL; Cmax [15]: 472 ng/mL |
| 17 mL/min/kg | C[C@H]1Cc2[nH]nc(-c3cccs3)c2CN1C(=O)Nc1cccc(Cl)c1 |  |
| 21 mL/min/kg | C[C@H]1Cc2[nH]nc(-c3cscn3)c2CN1C(=O)Nc1ccc(F)c(Cl)c1 |  |
| 14 mL/min/kg | Cc1cc(NC(=O)N2Cc3c(-c4cscn4)n[nH]c3C[C@@H]2C)ccc1F |  |
| 146 mL/min/kg | C[C@H]1Cc2c(c(-c3cccs3)nn2C)CN1C(=O)Nc1cccc(Cl)c1 |  |
